The record followed here is ChEMBL document CHEMBL5247671, “Design and Synthesis of Pyrazole-Based Macrocyclic Kinase Inhibitors Targeting BMPR2” (ACS Med Chem Lett, 2023).

Where “and” joins values, the source holds several entries; their conditions need not be identical. Equal values may be shown once.

Assay [1] deals with T1, Bone morphogenetic protein receptor type-2 (Homo sapiens) (UniProt Q13873).
T1 sequence (whole entry): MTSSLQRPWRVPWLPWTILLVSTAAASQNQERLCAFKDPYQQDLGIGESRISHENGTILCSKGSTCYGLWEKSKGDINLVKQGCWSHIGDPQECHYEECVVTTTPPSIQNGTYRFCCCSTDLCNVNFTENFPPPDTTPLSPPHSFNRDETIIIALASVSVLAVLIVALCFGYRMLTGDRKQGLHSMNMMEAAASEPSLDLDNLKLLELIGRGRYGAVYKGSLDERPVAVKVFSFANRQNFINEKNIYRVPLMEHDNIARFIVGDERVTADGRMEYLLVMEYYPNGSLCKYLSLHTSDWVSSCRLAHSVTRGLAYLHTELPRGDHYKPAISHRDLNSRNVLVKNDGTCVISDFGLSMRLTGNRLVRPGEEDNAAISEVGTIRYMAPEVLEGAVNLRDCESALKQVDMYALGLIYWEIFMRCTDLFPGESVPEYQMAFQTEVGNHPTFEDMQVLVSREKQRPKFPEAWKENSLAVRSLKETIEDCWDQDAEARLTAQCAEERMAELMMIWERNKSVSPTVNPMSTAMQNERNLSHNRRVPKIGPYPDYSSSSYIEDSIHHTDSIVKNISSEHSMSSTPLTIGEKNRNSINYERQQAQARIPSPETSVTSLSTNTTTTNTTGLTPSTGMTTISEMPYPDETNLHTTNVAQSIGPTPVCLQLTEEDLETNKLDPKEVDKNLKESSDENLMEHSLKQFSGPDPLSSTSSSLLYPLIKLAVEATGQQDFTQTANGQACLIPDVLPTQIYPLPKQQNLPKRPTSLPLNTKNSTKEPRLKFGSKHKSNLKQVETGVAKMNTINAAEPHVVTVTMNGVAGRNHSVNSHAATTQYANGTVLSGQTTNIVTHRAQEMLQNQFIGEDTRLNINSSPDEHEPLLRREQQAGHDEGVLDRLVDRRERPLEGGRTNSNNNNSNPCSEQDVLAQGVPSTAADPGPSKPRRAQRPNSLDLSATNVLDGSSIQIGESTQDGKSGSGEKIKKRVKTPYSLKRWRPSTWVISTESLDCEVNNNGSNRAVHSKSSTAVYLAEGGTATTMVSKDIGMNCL
The experiment in a line: Binding affinity to BMPR2 (unknown origin) assessed as change in entropy by ITC assay. In outline:
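Binding measured by isothermal titration calorimetry against the recombinant BMPR2 kinase domain. Thermodynamic binding parameters, including the dissociation constant, were derived from the titration data.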

Assay [2] deals with T2, MAP/microtubule affinity-regulating kinase 4 (Homo sapiens) (UniProt Q96L34).
T2 sequence (whole entry): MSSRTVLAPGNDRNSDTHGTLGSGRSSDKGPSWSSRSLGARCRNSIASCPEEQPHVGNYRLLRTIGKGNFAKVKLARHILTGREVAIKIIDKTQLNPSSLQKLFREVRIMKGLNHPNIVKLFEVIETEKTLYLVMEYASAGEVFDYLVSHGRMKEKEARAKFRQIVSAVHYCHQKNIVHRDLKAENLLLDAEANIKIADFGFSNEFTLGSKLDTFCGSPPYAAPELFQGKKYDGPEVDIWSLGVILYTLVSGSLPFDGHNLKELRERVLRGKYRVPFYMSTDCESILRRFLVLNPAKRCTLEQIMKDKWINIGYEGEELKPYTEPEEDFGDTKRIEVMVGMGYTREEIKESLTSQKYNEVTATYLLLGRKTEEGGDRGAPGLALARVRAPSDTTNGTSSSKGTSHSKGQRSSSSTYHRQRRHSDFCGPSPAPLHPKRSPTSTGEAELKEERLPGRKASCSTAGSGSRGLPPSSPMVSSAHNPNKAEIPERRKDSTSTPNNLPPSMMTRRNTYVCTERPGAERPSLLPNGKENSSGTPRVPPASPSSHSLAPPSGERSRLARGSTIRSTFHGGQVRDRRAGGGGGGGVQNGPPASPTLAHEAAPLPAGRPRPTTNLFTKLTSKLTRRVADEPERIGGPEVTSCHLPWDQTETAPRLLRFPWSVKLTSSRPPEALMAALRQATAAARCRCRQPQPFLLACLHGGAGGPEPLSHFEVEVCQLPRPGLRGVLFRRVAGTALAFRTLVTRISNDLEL
Put plainly: Inhibition of recombinant MARK4 (unknown origin) at 10 uM by DSF assay relative to staurosporine. In outline: (§1)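 Differential scanning fluorimetry on an in-house panel of 90 recombinant kinases. Stabilization is read as the shift in melting temperature (ΔTm) relative to ligand-free protein. Staurosporine served as the positive control, and binding was also compared against its ΔTm.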
A general note: In DSF a fluorescence change marks the thermal transition of the protein.

For assay [3], the target named is T3, Bone morphogenetic protein receptor type-2 (Homo sapiens, UniProt Q13873).
T3 sequence (Q13873 whole entry): T1 sequence (whole entry)
The experiment in a line: Inhibition of BMPR2 (174 to end residues) (unknown origin) using MBP as substrate incubated for 60 mins in presence of ATP by ADP Glo assay. In outline:
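Enzymatic inhibition of the BMPR2 kinase was read out by ADP-Glo detection of ADP formed, and IC50 values were derived from concentration–response data.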

Assay [4] deals with Glycogen synthase kinase-3 alpha (Homo sapiens, UniProt P49840). Put plainly: Inhibition of N-terminal NanoLuc-fused full length GSK3A (unknown origin) transfected in HEK293T cells incubated for 2 hrs in presence of tracer K8 by NanoBRET assay. Type of assay: cell-based. In outline:
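Cellular target engagement by NanoBRET in intact cells expressing NanoLuc-fused GSK3A or GSK3B, with EC50 values derived from tracer displacement.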
On the technique in general: BRET reads energy transfer from a luciferase to a nearby fluorophore.

Assay [5] has as its target T4, Mitogen-activated protein kinase 15 (Homo sapiens) (UniProt Q8TD08).
T4 sequence (whole entry): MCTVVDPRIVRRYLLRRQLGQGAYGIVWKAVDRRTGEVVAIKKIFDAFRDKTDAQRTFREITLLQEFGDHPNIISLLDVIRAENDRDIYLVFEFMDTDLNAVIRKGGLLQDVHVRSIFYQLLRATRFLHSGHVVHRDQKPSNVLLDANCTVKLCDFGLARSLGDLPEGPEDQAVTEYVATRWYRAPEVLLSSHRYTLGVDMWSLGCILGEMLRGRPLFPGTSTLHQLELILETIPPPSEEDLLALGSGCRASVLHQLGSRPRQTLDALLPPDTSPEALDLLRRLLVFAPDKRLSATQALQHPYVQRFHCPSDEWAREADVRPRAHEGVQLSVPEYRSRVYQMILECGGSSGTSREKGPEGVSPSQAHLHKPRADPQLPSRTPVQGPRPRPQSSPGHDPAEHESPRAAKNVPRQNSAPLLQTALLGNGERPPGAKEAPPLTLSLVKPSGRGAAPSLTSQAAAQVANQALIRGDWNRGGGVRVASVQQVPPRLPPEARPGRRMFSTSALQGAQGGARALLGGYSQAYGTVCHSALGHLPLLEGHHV
The experiment in a line: Inhibition of recombinant MAPK15 (unknown origin) at 10 uM by DSF assay relative to staurosporine. In outline: as §1

For assay [6], the target named is Glycogen synthase kinase-3 beta (Homo sapiens, UniProt P49841). Put plainly: Inhibition of recombinant GSK3B (unknown origin) at 10 uM by DSF assay relative to staurosporine. The method, boiled down:
as §1

In assay [7] the target is BMP-2-inducible protein kinase (Homo sapiens) (UniProt Q9NSY1). The experiment in a line: Binding affinity to recombinant BMP2K (unknown origin) assessed as change in melting temperature at 10 uM by DSF assay. In outline:
as §1

Sequence of BMP-2-inducible protein kinase (Homo sapiens) (Q9NSY1 whole entry, looked up): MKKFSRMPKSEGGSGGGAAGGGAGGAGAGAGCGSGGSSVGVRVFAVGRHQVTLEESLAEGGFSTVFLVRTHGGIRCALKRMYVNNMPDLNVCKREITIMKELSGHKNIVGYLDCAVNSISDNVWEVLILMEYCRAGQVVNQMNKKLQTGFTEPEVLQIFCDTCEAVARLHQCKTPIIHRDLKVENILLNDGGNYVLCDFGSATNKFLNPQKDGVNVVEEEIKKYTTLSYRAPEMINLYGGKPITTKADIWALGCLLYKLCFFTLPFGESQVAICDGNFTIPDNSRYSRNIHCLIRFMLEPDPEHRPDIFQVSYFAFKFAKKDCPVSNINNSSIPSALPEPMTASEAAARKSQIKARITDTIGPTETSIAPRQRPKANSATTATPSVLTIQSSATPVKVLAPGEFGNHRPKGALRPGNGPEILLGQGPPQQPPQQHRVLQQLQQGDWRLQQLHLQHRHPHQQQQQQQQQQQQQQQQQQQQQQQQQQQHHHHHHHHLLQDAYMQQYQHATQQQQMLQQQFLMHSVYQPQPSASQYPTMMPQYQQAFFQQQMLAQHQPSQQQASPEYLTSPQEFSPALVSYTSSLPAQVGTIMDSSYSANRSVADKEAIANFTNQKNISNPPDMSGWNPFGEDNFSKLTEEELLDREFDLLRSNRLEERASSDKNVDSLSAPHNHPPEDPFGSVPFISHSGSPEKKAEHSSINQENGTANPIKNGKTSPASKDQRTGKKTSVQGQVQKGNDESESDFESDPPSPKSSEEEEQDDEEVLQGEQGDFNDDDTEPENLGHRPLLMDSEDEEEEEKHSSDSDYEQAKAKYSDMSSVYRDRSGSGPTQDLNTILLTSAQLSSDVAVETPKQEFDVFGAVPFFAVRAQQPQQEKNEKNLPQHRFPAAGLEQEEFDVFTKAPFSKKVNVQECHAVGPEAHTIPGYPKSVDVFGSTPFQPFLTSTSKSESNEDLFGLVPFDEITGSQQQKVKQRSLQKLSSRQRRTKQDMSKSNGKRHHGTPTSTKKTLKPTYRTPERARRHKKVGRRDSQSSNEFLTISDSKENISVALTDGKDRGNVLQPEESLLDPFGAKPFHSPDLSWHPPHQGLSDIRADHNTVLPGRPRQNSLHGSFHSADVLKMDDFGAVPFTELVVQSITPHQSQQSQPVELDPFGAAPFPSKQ
Sequence of Glycogen synthase kinase-3 alpha (P49840 whole entry, the tested form may be a part): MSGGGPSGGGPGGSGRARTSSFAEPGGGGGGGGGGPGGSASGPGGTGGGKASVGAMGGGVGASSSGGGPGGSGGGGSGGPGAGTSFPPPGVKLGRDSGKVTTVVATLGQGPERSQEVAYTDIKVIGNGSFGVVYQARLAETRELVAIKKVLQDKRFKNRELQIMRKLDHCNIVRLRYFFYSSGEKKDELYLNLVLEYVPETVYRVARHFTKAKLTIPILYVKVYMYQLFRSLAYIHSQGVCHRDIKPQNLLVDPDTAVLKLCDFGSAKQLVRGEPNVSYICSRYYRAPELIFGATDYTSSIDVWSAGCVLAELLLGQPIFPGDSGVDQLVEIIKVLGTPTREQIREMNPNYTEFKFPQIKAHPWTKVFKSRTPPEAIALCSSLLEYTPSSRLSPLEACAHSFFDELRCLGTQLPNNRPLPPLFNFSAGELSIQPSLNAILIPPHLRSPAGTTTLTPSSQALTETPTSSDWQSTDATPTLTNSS
Sequence of Glycogen synthase kinase-3 beta (P49841 whole entry, looked up): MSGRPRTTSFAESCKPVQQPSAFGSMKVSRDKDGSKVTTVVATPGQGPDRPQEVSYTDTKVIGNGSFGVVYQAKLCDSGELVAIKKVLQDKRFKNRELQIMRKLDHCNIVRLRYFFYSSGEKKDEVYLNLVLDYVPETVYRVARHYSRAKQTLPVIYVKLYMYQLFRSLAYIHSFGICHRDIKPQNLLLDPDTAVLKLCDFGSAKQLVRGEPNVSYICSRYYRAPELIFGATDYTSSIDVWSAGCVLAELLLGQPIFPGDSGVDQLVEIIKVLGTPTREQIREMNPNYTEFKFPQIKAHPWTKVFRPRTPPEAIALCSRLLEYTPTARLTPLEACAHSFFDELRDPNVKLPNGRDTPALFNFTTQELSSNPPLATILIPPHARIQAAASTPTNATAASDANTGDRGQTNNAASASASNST

Regarding `O=C1NCCc2ccc(cc2)Nc2nccc(n2)Nc2cc1[nH]n2`, the deltaS in assay [1] stood at 3.7 cal/mol.K. The inhibition in assay [2] was determined as 23%; in assay [5], 26%; in assay [6], 71%. The IC50 in assay [3] amounted to 0.506 µM; in assay [4] it was 11 µM. Also, the ΔTm in assay [7] is 5.8 °C and 5.3 °C.

Broadly, the inhibition is the share of the control response that was lost under treatment. For orientation: IC50 means the concentration that inhibits the measured activity by half. The ΔTm is the shift of the melting midpoint relative to a reference.
